In brackets after ≈: the same amount, converted by molar mass.
Columns and labels:
[1] = Half life of the compound at pH 1 at 37 degC by solution stability test; type: physicochemical; conditions: buffer
Method in brief: (§1)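 Chemical stability in aqueous solution at 37 °C, at pH 1.0 or pH 7.4. Half-life determined for each condition, in hours.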

[2] = Aqueous solubility of the compound at pH 6.5; type: physicochemical
[3] = Aqueous solubility of the compound at pH 1; type: physicochemical
[4] = Half life of the compound at pH 7.4 at 37 degC by solution stability test; type: physicochemical; conditions: buffer; method in brief: as §1
Rattus norvegicus [5] = test: AUC (0 to 24 hrs) in rat assessed as parent compound BMS-582949 at 142 mg/kg, po administered in 0.75% methocel vehicle as suspension; type: ADME, organism-based, Plasma; set-up: time < 24 hr, dose 142 mg/kg, route oral; conditions: in vivo
Method in brief: (§2)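 Oral dosing to rats as a methocel suspension. Prodrug given at 142 mpk (equivalent to 100 mpk of parent); parent given at 100 mpk. Parent drug measured in plasma over 24 h, giving Cmax, Tmax and AUC0–24h. The prodrug itself was also monitored in plasma.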

[6] = Aqueous solubility of the compound at pH 3.1; type: physicochemical
[7] = Aqueous solubility of the compound at pH 4.6; type: physicochemical
Rattus norvegicus [8] = test: Cmax in rat assessed as parent compound BMS-582949 at 14.2 mg/kg, po administered in 1:1 PEG 300/water as vehicle; type: ADME, organism-based; set-up: dose 14.2 mg/kg, route oral; conditions: in vivo
Method in brief: (§3)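 Oral dosing to rats as a solution in 1:1 PEG 300/water. Prodrug given at 14.2 mpk (equivalent to 10 mpk of parent); parent given at 10 mpk. Plasma levels of the parent drug measured over 24 h, giving Cmax, Tmax and AUC0–24h. The prodrug itself was also monitored in plasma.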

Rattus norvegicus [9] = test: Cmax in rat assessed as parent compound BMS-582949 at 142 mg/kg, po administered in 0.75% methocel vehicle as suspension; type: ADME, organism-based; set-up: dose 142 mg/kg, route oral; conditions: in vivo; method in brief: as §2
Rattus norvegicus [10] = test: Tmax in rat assessed as parent compound BMS-582949 at 142 mg/kg, po administered in 0.75% methocel vehicle as suspension; type: ADME, organism-based; set-up: dose 142 mg/kg, route oral; conditions: in vivo; method in brief: as §2
Rattus norvegicus [11] = test: AUC (0 to 24 hrs) in rat assessed as parent compound BMS-582949 at 14.2 mg/kg, po administered in 1:1 PEG 300/water as vehicle; type: ADME, organism-based, Plasma; set-up: time < 24 hr, dose 14.2 mg/kg, route oral; conditions: in vivo; method in brief: as §3
Rattus norvegicus [12] = test: Tmax in rat assessed as parent compound BMS-582949 at 14.2 mg/kg, po administered in 1:1 PEG 300/water as vehicle; type: ADME, organism-based; set-up: dose 14.2 mg/kg, route oral; conditions: in vivo; method in brief: as §3
[13] = Half life of the compound at pH 7.5 at 25 degC by solution stability test; type: physicochemical; conditions: buffer
[14] = Tmax in rat at 100 mg/kg, po administered in 0.75% methocel vehicle as suspension; type: ADME, organism-based; set-up: dose 100 mg/kg, route oral; conditions: in vivo; method in brief: as §2
[15] = Tmax in rat at 10 mg/kg, po administered with 1:1 PEG 300/water as vehicle; type: ADME, organism-based; set-up: dose 10 mg/kg, route oral; conditions: in vivo; method in brief: as §3
[16] = AUC (0 to 24 hrs) in rat at 100 mg/kg, po administered in 0.75% methocel vehicle as suspension; type: ADME, organism-based; set-up: time < 24 hr, dose 100 mg/kg, route oral; conditions: plasma; method in brief: as §2
[17] = Cmax in rat at 100 mg/kg, po administered in 0.75% methocel vehicle as suspension; type: ADME, organism-based; set-up: dose 100 mg/kg, route oral; conditions: in vivo; method in brief: as §2
[18] = Cmax in rat at 10 mg/kg, po administered with 1:1 PEG 300/water as vehicle; type: ADME, organism-based; set-up: dose 10 mg/kg, route oral; conditions: in vivo; method in brief: as §3
[19] = AUC (0 to 24 hrs) in rat at 10 mg/kg, po administered with 1:1 PEG 300/water as vehicle; type: ADME, organism-based; set-up: time < 24 hr, dose 10 mg/kg, route oral; conditions: plasma; method in brief: as §3

With `CCCNC(=O)c1cn2ncnc(Nc3cc(C(=O)N(C(=O)OCOC(=O)/C=C/C(=O)O)C4CC4)ccc3C)c2c1C` the half-life [1] was 34.5 h, the solubility [2] was 1570 µg/mL (≈ 2710 µM) and the solubility [3] was 166 µg/mL (≈ 287 µM). The half-life [4] was 21.8 h.
In the case of `CCCN(C(=O)OCOC(=O)/C=C/C(=O)O)C(=O)c1cn2ncnc(Nc3cc(C(=O)NC4CC4)ccc3C)c2c1C`, the half-life [1] is reported as 79.4 h, the AUC (Rattus norvegicus [5]) is reported as 213.9 µM·h and the solubility [6] is reported as 105 µg/mL (≈ 181 µM). For the same molecule, the solubility [7] was 367 µg/mL (≈ 634 µM), the solubility [2] was 883 µg/mL (≈ 1530 µM) and the solubility [3] was 1180 µg/mL (≈ 2040 µM). It also gave a half-life [4] of 38.5 h, a Cmax (Rattus norvegicus [8]) of 4.6 µM and a Cmax (Rattus norvegicus [9]) of 21.1 µM. The Tmax (Rattus norvegicus [10]) was 6 h, the AUC (Rattus norvegicus [11]) was 52 µM·h and the Tmax (Rattus norvegicus [12]) was 4 h.
In the case of `CCCNC(=O)c1cn2ncnc(N(C(=O)OCOP(=O)(O)O)c3cc(C(=O)NC4CC4)ccc3C)c2c1C`, the half-life [1] is reported as 8.5 h and the half-life [4] is reported as < 0.25 h.
For `CCCN(C(=O)OCOP(=O)(O)O)C(=O)c1cn2ncnc(Nc3cc(C(=O)NC4CC4)ccc3C)c2c1C`, the half-life [1] was 26.8 h and the half-life [4] was < 0.25 h.
For `CCCNC(=O)c1cn2ncnc(Nc3cc(C(=O)N(C(=O)OCOP(=O)(O)O)C4CC4)ccc3C)c2c1C`, the half-life [1] was 20.5 h and the half-life [4] was < 0.25 h.
With `COc1ccc(CCNC(=O)OCOP(=O)(O)O)cc1OC` the half-life [13] was 1150 h.
For `O=C(OCOP(=O)(O)O)OC1Cc2ccccc2C1`, the half-life [13] was 0.967 h.
With `CCCNC(=O)c1cn2ncnc(Nc3cc(C(=O)N(C(=O)OCOC(=O)[C@H](C)N)C4CC4)ccc3C)c2c1C.Cl` the half-life [1] was 3 h and the half-life [4] was < 0.25 h.
Molecule `CCCNC(=O)c1cn2ncnc(N(C(=O)OCOC(=O)/C=C/C(=O)O)c3cc(C(=O)NC4CC4)ccc3C)c2c1C` has a half-life [1] of 129 h, a solubility [2] of 1150 µg/mL (≈ 1990 µM) and a solubility [3] of 8 µg/mL (≈ 13.8 µM). It also gave a half-life [4] of 14.6 h.
With `CCCNC(=O)c1cn2ncnc(N(C(=O)OCOC(=O)[C@H](C)N)c3cc(C(=O)NC4CC4)ccc3C)c2c1C.Cl.Cl` the half-life [1] was 3.2 h and the half-life [4] was < 0.25 h.
With `CCCN(C(=O)OCOC(=O)[C@H](C)N)C(=O)c1cn2ncnc(Nc3cc(C(=O)NC4CC4)ccc3C)c2c1C.Cl.Cl` the half-life [1] was 3.2 h and the half-life [4] was < 0.25 h.
`CCCNC(=O)c1cn2ncnc(Nc3cc(C(=O)NC4CC4)ccc3C)c2c1C` [BMS-582949] showed a Tmax [14] of 1.7 h, a Tmax [15] of 1 h and an AUC(0-t) at 24 h [16] of 5.6 µM·h. It also gave a Cmax [17] of 0.8 µM, a Cmax [18] of 6.5 µM and an AUC(0-t) at 24 h [19] of 53.3 µM·h.
